Assay results reported in ChEMBL document CHEMBL1141286, “Benzochromenones from the marine crinoid Comantheria rotula inhibit hypoxia-inducible factor-1 (HIF-1) in cell-based reporter assays and differentially suppress the growth of certain tumor cell lines” (J Nat Prod, 2007).
Activity calls are given as the source filed them. No cut-off for these calls is given here.

How the values were obtained:
[1] = system: U-251; test: Growth inhibition of human U251 cells; type: functional
[2] = Growth inhibition of human OVACAR3 cells; type: functional
[3] = system: NCI-H322M; test: Growth inhibition of human NCI-H322M cells; type: functional
[4] = system: SNB-19; test: Growth inhibition of human SNB19 cells; type: functional
[5] = system: HCT-116; test: Growth inhibition of human HCT116 cells; type: functional
[6] = system: MDA-MB-435; test: Growth inhibition of human MDA-MB-435 cells; type: functional
[7] = system: BT-549; test: Growth inhibition of human BT549 cells; type: functional
[8] = system: SNB-75; test: Growth inhibition of human SNB75 cells; type: functional
[9] = system: CCRF-CEM; test: Growth inhibition of human CCRF-CEM cells; type: functional
[10] = system: T47D; test: Inhibition of 1,10-phenanthroline-induced VEGF protein secretion in human T47D cells at 10 uM after 16 hrs by ELISA; type: functional, cell-based
How it was run: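 T47D cells stimulated with 1,10-phenanthroline, compound at 10 μM; secreted VEGF in conditioned media by ELISA, normalized to cell-lysate protein.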

[11] = system: Hs-578T; test: Growth inhibition of human HS578T cells; type: functional
[12] = system: A549; test: Growth inhibition of human A549 cells; type: functional
[13] = system: T47D; test: Growth inhibition of human T47D cells; type: functional
[14] = system: MCF7; test: Growth inhibition of human MCF7 cells; type: functional
[15] = system: SK-MEL-28; test: Growth inhibition of human SK-MEL28 cells; type: functional
[16] = system: 786-0; test: Growth inhibition of human 786-0 cells; type: functional
[17] = system: NCI-H522; test: Growth inhibition of human NCI-H522 cells; type: functional
[18] = system: LOX IMVI; test: Growth inhibition of human LOXIMVI cells; type: functional
[19] = system: SW-620; test: Growth inhibition of human SW620 cells; type: functional
[20] = system: UACC-62; test: Growth inhibition of human UACC62 cells; type: functional
[21] = system: NCI/ADR-RES; test: Growth inhibition of human NCI/ADR-RES cells; type: functional
[22] = system: SN12C; test: Growth inhibition of human SN12C cells; type: functional
[23] = system: CAKI-1; test: Growth inhibition of human CAKI1 cells; type: functional
[24] = system: DU-145; test: Growth inhibition of human DU145 cells; type: functional
[25] = system: HOP-62; test: Growth inhibition of human HOP62 cells; type: functional
[26] = system: PC-3; test: Growth inhibition of human PC3 cells; type: functional
[27] = system: UO-31; test: Growth inhibition of human UO31 cells; type: functional
[28] = system: OVCAR-5; test: Growth inhibition of human OVACAR5 cells; type: functional
[29] = system: SF-295; test: Growth inhibition of human SF295 cells; type: functional
[30] = system: KM12; test: Growth inhibition of human KM12 cells; type: functional
[31] = system: SF-268; test: Growth inhibition of human SF268 cells; type: functional
[32] = system: COLO 205; test: Growth inhibition of human COLO205 cells; type: functional
[33] = system: NCI-H23; test: Growth inhibition of human NCI-H23 cells; type: functional
[34] = system: K562; test: Growth inhibition of human K562 cells; type: functional
[35] = Inhibition of 1,10-phenanthroline-induced HIF1 activation in T47D cells by TK-luciferase assay; type: cell-based; conditions: Homo sapiens
How it was run: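 HIF-1 reporter (pHRE-TK-Luc) assays in transfected PC-3 or T47D cells; HIF-1 induced by hypoxia or by the hypoxia mimetic 1,10-phenanthroline (10 μM); compounds at half-log concentrations; luciferase activity measured; IC50 from experiments in triplicate.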

[36] = system: HCT-15; test: Growth inhibition of human HCT15 cells; type: functional
[37] = system: ACHN; test: Growth inhibition of human ACHN cells; type: functional
[38] = system: SR; test: Growth inhibition of human SR cells; type: functional
[39] = system: MDA-MB-231; test: Growth inhibition of human MDA-MB-231 cells; type: functional
[40] = system: SK-OV-3; test: Growth inhibition of human SK-OV3 cells; type: functional
[41] = read-out: Log LC50 (the source's name) (converted)

For `CCCc1cc(=O)c2c(OC)c3c(OC)cc(OC)cc3cc2o1`, the GI50 [1] was over 100 µM, the LC50 [1] was over 100 µM and the TGI ([1]; read-out: Log TGI (converted)) was over 100 µM. For the same compound, the GI50 [2] was 38.9 µM, the CC50 [2, 41] was over 100 µM and the TGI ([2]; read-out: Log TGI (converted)) was over 100 µM. For the same compound, the GI50 [3] was over 100 µM, the CC50 [3, 41] was over 100 µM and the TGI ([3]; read-out: Log TGI (converted)) was over 100 µM. The GI50 [4] was over 100 µM, the LC50 [4] was over 100 µM and the TGI ([4]; read-out: Log TGI (converted)) was over 100 µM. The GI50 [5] was 42.7 µM, the CC50 [5, 41] was 34.7 µM and the TGI ([5]; read-out: Log TGI (converted)) was over 100 µM. The GI50 [6] was 97.7 µM, the LC50 [6] was over 100 µM and the TGI ([6]; read-out: Log TGI (converted)) was over 100 µM. For the same compound, the GI50 [7] was 66.1 µM, the LC50 [7] was over 100 µM and the TGI ([7]; read-out: Log TGI (converted)) was over 100 µM. For the same compound, the GI50 [8] was 74.1 µM, the LC50 [8] was over 100 µM and the TGI ([8]; read-out: Log TGI (converted)) was over 100 µM. The GI50 [9] was 58.9 µM, the LC50 [9] was over 100 µM and the TGI ([9]; read-out: Log TGI (converted)) was 100 µM. For the same compound, the Activity [10] was “inactive”, the GI50 [11] was 33.1 µM and the LC50 [11] was over 100 µM. The TGI ([11]; read-out: Log TGI (converted)) was over 100 µM, the GI50 [12] was 58.9 µM and the CC50 [12, 41] was over 100 µM. The TGI ([12]; read-out: Log TGI (converted)) was over 100 µM, the GI50 [13] was 16.6 µM and the LC50 [13] was over 100 µM. The TGI ([13]; read-out: Log TGI (converted)) was over 100 µM, the GI50 [14] was 93.3 µM and the LC50 [14] was over 100 µM. For the same compound, the TGI ([14]; read-out: Log TGI (converted)) was over 100 µM, the GI50 [15] was over 100 µM and the CC50 [15, 41] was over 100 µM. The TGI ([15]; read-out: Log TGI (converted)) was over 100 µM, the GI50 [16] was 91.2 µM and the LC50 [16] was over 100 µM. The TGI ([16]; read-out: Log TGI (converted)) was over 100 µM, the GI50 [17] was 32.4 µM and the CC50 [17, 41] was over 100 µM. The TGI ([17]; read-out: Log TGI (converted)) was over 100 µM, the GI50 [18] was 69.2 µM and the LC50 [18] was over 100 µM. The TGI ([18]; read-out: Log TGI (converted)) was over 100 µM, the GI50 [19] was over 100 µM and the CC50 [19, 41] was over 100 µM. The TGI ([19]; read-out: Log TGI (converted)) was over 100 µM, the GI50 [20] was over 100 µM and the LC50 (lethal concentration, 50% cell kill) [20] was over 100 µM. For the same compound, the TGI ([20]; read-out: Log TGI (converted)) was over 100 µM, the GI50 [21] was 74.1 µM and the LC50 (concentration killing 50% of cells) [21] was over 100 µM. The TGI ([21]; read-out: Log TGI (converted)) was over 100 µM, the GI50 [22] was over 100 µM and the LC50 [22] was over 100 µM. It also gave a TGI ([22]; read-out: Log TGI (converted)) of over 100 µM, a GI50 [23] of over 100 µM and an LC50 [23] of over 100 µM. The TGI ([23]; read-out: Log TGI (converted)) was over 100 µM, the GI50 [24] was 81.3 µM and the CC50 [24, 41] was over 100 µM. It also gave a TGI ([24]; read-out: Log TGI (converted)) of over 100 µM, a GI50 [25] of 57.5 µM and a CC50 [25, 41] of over 100 µM. The TGI ([25]; read-out: Log TGI (converted)) was over 100 µM, the GI50 [26] was 51.3 µM and the LC50 [26] was over 100 µM. The TGI ([26]; read-out: Log TGI (converted)) was over 100 µM, the GI50 [27] was 42.7 µM and the LC50 [27] was over 100 µM. For the same compound, the TGI ([27]; read-out: Log TGI (converted)) was over 100 µM, the GI50 [28] was over 100 µM and the LC50 [28] was over 100 µM. The TGI ([28]; read-out: Log TGI (converted)) was over 100 µM, the GI50 [29] was 53.7 µM and the LC50 [29] was over 100 µM. The TGI ([29]; read-out: Log TGI (converted)) was over 100 µM, the GI50 [30] was 87.1 µM and the CC50 [30, 41] was over 100 µM. For the same compound, the TGI ([30]; read-out: Log TGI (converted)) was over 100 µM, the GI50 [31] was over 100 µM and the LC50 [31] was over 100 µM. For the same compound, the TGI ([31]; read-out: Log TGI (converted)) was over 100 µM, the GI50 [32] was over 100 µM and the CC50 [32, 41] was over 100 µM. The TGI ([32]; read-out: Log TGI (converted)) was over 100 µM, the GI50 [33] was over 100 µM and the CC50 [33, 41] was over 100 µM. It also gave a TGI ([33]; read-out: Log TGI (converted)) of over 100 µM, a GI50 [34] of 39.8 µM and a CC50 [34, 41] of over 100 µM. For the same compound, the TGI ([34]; read-out: Log TGI (converted)) was over 100 µM, the IC50 [35] was 2 µM and the GI50 [36] was 35.5 µM. For the same compound, the CC50 [36, 41] was over 100 µM, the TGI ([36]; read-out: Log TGI (converted)) was over 100 µM and the GI50 [37] was over 100 µM. It also gave a CC50 [37, 41] of over 100 µM, a TGI ([37]; read-out: Log TGI (converted)) of over 100 µM and a GI50 [38] of 39.8 µM. For the same compound, the CC50 [38, 41] was over 100 µM, the TGI ([38]; read-out: Log TGI (converted)) was over 100 µM and the GI50 [39] was 25.7 µM. For the same compound, the LC50 [39] was over 100 µM, the TGI ([39]; read-out: Log TGI (converted)) was over 100 µM and the GI50 [40] was over 100 µM. The LC50 [40] was over 100 µM and the TGI ([40]; read-out: Log TGI (converted)) was over 100 µM.
